According to ChEMBL document CHEMBL1139009, “Analogues of neurohypophyseal hormones, oxytocin and arginine vasopressin, conformationally restricted in the N-terminal part of the molecule” (J Med Chem, 2006):

Key:
Rattus norvegicus [1] = species on record: Rattus norvegicus; assay: Antidiuretic activity against V2 receptor in Wistar rat at antidiuresis half life of 60 min; assay type: functional, Urine
Oxytocin receptor = target: T1, Oxytocin receptor (Rattus norvegicus, UniProt P70536); assay: (§1) Uterotonic activity against OT receptor in Wistar rat in absence of magnesium; assay type: functional
T1 sequence (P70536 whole entry): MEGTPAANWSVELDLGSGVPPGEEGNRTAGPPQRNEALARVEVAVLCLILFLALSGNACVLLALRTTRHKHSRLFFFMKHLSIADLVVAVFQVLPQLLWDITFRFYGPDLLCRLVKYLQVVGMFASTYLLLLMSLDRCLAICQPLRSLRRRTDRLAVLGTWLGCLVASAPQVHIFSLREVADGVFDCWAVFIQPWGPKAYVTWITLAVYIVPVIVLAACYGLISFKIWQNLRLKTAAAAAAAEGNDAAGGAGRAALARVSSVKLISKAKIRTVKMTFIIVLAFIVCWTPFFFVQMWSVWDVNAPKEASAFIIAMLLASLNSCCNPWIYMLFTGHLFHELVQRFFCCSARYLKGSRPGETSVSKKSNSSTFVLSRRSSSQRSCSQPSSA
Outline: (§2)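 Isolated uterus from female Wistar rats estrogenized 48 h beforehand, tested in vitro without magnesium ions. Synthetic oxytocin served as standard. Dose-response curves from single administrations or cumulative dosing without washing. Values are means of three to five separate experiments.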

Rattus norvegicus [2] = species on record: Rattus norvegicus; assay: Antidiuretic activity against V2 receptor in Wistar rat at antidiuresis half life of 200 min; assay type: functional, Urine
[3] = target: Vasopressin V1a receptor (Rattus norvegicus) (UniProt P30560); assay: Pressor activity against V1a receptor in Wistar rat
Sequence of Vasopressin V1a receptor (Rattus norvegicus) (P30560 whole entry, looked up): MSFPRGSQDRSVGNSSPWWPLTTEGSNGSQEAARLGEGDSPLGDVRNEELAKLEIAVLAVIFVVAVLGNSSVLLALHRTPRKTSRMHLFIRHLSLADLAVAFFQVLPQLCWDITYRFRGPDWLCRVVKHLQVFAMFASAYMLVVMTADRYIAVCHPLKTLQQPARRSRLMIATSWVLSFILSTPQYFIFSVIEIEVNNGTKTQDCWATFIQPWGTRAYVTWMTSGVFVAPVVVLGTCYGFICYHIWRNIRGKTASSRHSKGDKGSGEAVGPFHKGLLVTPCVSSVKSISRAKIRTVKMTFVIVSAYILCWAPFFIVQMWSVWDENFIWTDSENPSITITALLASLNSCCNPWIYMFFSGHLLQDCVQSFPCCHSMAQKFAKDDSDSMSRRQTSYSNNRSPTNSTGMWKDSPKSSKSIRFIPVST

[4] = target: T2, Oxytocin receptor (Rattus norvegicus) (UniProt P70536); assay: as §1; assay type: functional; outline: as §2
T2 sequence (whole entry): T1 sequence (P70536 whole entry)

| SMILES | pressor activity [3] [IU/mg] | Activity (Rattus norvegicus [1]) [IU/mg] | further results |
| --- | --- | --- | --- |
| CC(C)C[C@H](NC(=O)[C@@H]1CCCN1C(=O)[C@@H]1CSSCCC(=O)N2CCN(C(=O)[C@@H]2Cc2ccccc2)[C@@H](Cc2ccccc2)C(=O)N[C@@H](CCC(N)=O)C(=O)N[C@@H](CC(N)=O)C(=O)N1)C(=O)NCC(N)=O [listing 1 of 2 here] |  | <0.04 |  |
| NC(=O)CC[C@@H]1NC(=O)[C@H](Cc2ccccc2)NC(=O)[C@H](Cc2ccc(O)cc2)NC(=O)[C@@](N)(CO)CSSC[C@@H](C(=O)N2CCC[C@H]2C(=O)N[C@@H](CCCN=C(N)N)C(=O)NCC(N)=O)NC(=O)[C@H](CC(N)=O)NC1=O [listing 1 of 2 here] |  |  | pA2 (Oxytocin receptor): 6.4 |
| CC(C)C[C@H](NC(=O)[C@@H]1CCCN1C(=O)[C@@H]1CSSC2(CCCCC2)CC(=O)N2CCN(C(=O)[C@@H]2Cc2ccccc2)[C@@H](Cc2ccccc2)C(=O)N[C@@H](CCC(N)=O)C(=O)N[C@@H](CC(N)=O)C(=O)N1)C(=O)NCC(N)=O [listing 1 of 2 here] |  |  | pA2 (Oxytocin receptor): 6.72 |
| NC(=O)CC[C@@H]1NC(=O)[C@H](Cc2ccccc2)NC(=O)[C@H](Cc2ccc(O)cc2)NC(=O)[C@@](N)(CO)CSSC[C@@H](C(=O)N2CCC[C@H]2C(=O)N[C@@H](CCCN=C(N)N)C(=O)NCC(N)=O)NC(=O)[C@H](CC(N)=O)NC1=O [listing 2 of 2 here] |  | 4.5 | Activity (Rattus norvegicus [2]): 22.5 IU/mg |
| CC(C)[C@@H]1NC(=O)[C@H](C)N(Cc2ccccc2)C(=O)[C@H](Cc2ccc(O)cc2)NC(=O)CCSSC[C@@H](C(=O)N2CCC[C@H]2C(=O)N[C@@H](CCCN=C(N)N)C(=O)NCC(N)=O)NC(=O)[C@H](CC(N)=O)NC1=O |  | <0.04 |  |
| CC(C)[C@@H]1NC(=O)[C@H](C)N(Cc2ccccc2)C(=O)[C@H](Cc2ccc(O)cc2)NC(=O)[C@@H](N)CSSC[C@@H](C(=O)N2CCC[C@H]2C(=O)N[C@@H](CCCN=C(N)N)C(=O)NCC(N)=O)NC(=O)[C@H](CC(N)=O)NC1=O |  | <0.04 |  |
| CC(C)[C@@H]1NC(=O)[C@H](C)N(Cc2ccccc2)C(=O)[C@H](Cc2ccc(O)cc2)NC(=O)CC2(CCCCC2)SSC[C@@H](C(=O)N2CCC[C@H]2C(=O)N[C@@H](CCCN=C(N)N)C(=O)NCC(N)=O)NC(=O)[C@H](CC(N)=O)NC1=O |  | <0.04 |  |
| CC(C)C[C@H](NC(=O)[C@@H]1CCCN1C(=O)[C@@H]1CSSC[C@H](N)C(=O)N2CCN(C(=O)[C@@H]2Cc2ccccc2)[C@@H](Cc2ccccc2)C(=O)N[C@@H](CCC(N)=O)C(=O)N[C@@H](CC(N)=O)C(=O)N1)C(=O)NCC(N)=O [listing 1 of 2 here] |  |  | pA2 (Oxytocin receptor): 6.82 |
| CC(C)C[C@H](NC(=O)[C@@H]1CCCN1C(=O)[C@@H]1CSSC2(CCCCC2)CC(=O)N2CCN(C(=O)[C@@H]2Cc2ccccc2)[C@@H](Cc2ccccc2)C(=O)N[C@@H](CCC(N)=O)C(=O)N[C@@H](CC(N)=O)C(=O)N1)C(=O)NCC(N)=O [listing 2 of 2 here] |  | <0.04 |  |
| CC(C)C[C@H](NC(=O)[C@@H]1CCCN1C(=O)[C@@H]1CSSCCC(=O)N2CCN(C(=O)[C@@H]2Cc2ccccc2)[C@@H](Cc2ccccc2)C(=O)N[C@@H](CCC(N)=O)C(=O)N[C@@H](CC(N)=O)C(=O)N1)C(=O)NCC(N)=O [listing 2 of 2 here] |  |  | pA2 (Oxytocin receptor): 6.5 |
| CC(C)C[C@H](NC(=O)[C@@H]1CCCN1C(=O)[C@@H]1CSSC[C@H](N)C(=O)N2CCN(C(=O)[C@@H]2Cc2ccccc2)[C@@H](Cc2ccccc2)C(=O)N[C@@H](CCC(N)=O)C(=O)N[C@@H](CC(N)=O)C(=O)N1)C(=O)NCC(N)=O [listing 2 of 2 here] |  | <0.04 |  |
| CC(C)[C@@H]1NC(=O)[C@H](C)N(Cc2ccccc2)C(=O)[C@H](Cc2ccc(O)cc2)NC(=O)CC2(CCCCC2)SSC[C@H](C(=O)N2CCC[C@H]2C(=O)N[C@@H](CCCN=C(N)N)C(=O)NCC(N)=O)NC(=O)[C@H](CC(N)=O)NC1=O | 0 |  | Activity [4]: 0 IU/mg |

Continued, in another order:

| pressor activity [3] [IU/mg] | SMILES | Activity (Rattus norvegicus [1]) [IU/mg] | further results |
| --- | --- | --- | --- |
| 0 | CC(C)C[C@H](NC(=O)[C@@H]1CCCN1C(=O)[C@H]1CSSC[C@@H](N)C(=O)N2CCN(C(=O)[C@@H]2Cc2ccccc2)[C@@H](Cc2ccccc2)C(=O)N[C@@H](CCC(N)=O)C(=O)N[C@@H](CC(N)=O)C(=O)N1)C(=O)NCC(N)=O |  |  |
| 0 | CC(C)[C@@H]1NC(=O)[C@H](C)N(Cc2ccccc2)C(=O)[C@H](Cc2ccc(O)cc2)NC(=O)[C@H](N)CSSC[C@H](C(=O)N2CCC[C@H]2C(=O)N[C@@H](CCCN=C(N)N)C(=O)NCC(N)=O)NC(=O)[C@H](CC(N)=O)NC1=O |  |  |
| 0 | CC(C)C[C@H](NC(=O)[C@@H]1CCCN1C(=O)[C@H]1CSSC2(CCCCC2)CC(=O)N2CCN(C(=O)[C@@H]2Cc2ccccc2)[C@@H](Cc2ccccc2)C(=O)N[C@@H](CCC(N)=O)C(=O)N[C@@H](CC(N)=O)C(=O)N1)C(=O)NCC(N)=O |  |  |
| 0 | CC(C)[C@@H]1NC(=O)[C@H](C)N(Cc2ccccc2)C(=O)[C@H](Cc2ccc(O)cc2)NC(=O)CCSSC[C@H](C(=O)N2CCC[C@H]2C(=O)N[C@@H](CCCN=C(N)N)C(=O)NCC(N)=O)NC(=O)[C@H](CC(N)=O)NC1=O |  |  |
| 0.18 | NC(=O)CC[C@@H]1NC(=O)[C@H](Cc2ccccc2)NC(=O)[C@H](Cc2ccc(O)cc2)NC(=O)[C@@](N)(CO)CSSC[C@H](C(=O)N2CCC[C@H]2C(=O)N[C@@H](CCCN=C(N)N)C(=O)NCC(N)=O)NC(=O)[C@H](CC(N)=O)NC1=O |  |  |
| 0 | CC(C)C[C@H](NC(=O)[C@@H]1CCCN1C(=O)[C@H]1CSSCCC(=O)N2CCN(C(=O)[C@@H]2Cc2ccccc2)[C@@H](Cc2ccccc2)C(=O)N[C@@H](CCC(N)=O)C(=O)N[C@@H](CC(N)=O)C(=O)N1)C(=O)NCC(N)=O |  |  |
